We go through 34 molecules from ChEMBL document CHEMBL1149127, “Synthesis and antitubulin activity of N1- and N4-substituted 3,5-dinitro sulfanilamides against African trypanosomes and Leishmania” (J Med Chem, 2004).

Data set [1] relates to Trypanosoma brucei. The data set can be described thus: microbe, parasite or virus in culture. The format is functional, organism-based.
The subject of data set [2] is Leishmania donovani. The data set can be described thus: Inhibitory concentration against Leishmania donovani axenic amastigotes was determined in vitro. It counts as functional, organism-based.
Data set [3] relates to J774. Description: In vitro cytotoxicity against mouse J774 macrophages. The format is functional, cell-based.
Data set [4] has as its system Leishmania donovani. The data set can be described thus: Inhibition percentage of Leishmanial tubulin assembly at a concentration of 10 uM. In a few lines:
(§1)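 Leishmanial tubulin turbidity assay. Compounds added in 50% DMSO. Assembly started on ice by adding cold GTP in 25% DMSO. Turbidity followed at 351 nm while warming to 30 °C. Single-concentration tests run at 10 µM.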

The subject of data set [5] is PC-3. Description: In vitro cytotoxicity against mouse PC3 prostate cancer cell line. As to conditions: Homo sapiens. It counts as functional, cell-based.
Data set [6] addresses Tubulin (Sus scrofa) (UniProt P02554+P02550). The data set can be described thus: Inhibition of porcine brain tubulin assembly at 40 uM. In a few lines: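 Porcine brain tubulin purified by DEAE-Sepharose and a warm assembly cycle. Compound at 40 µM added in 100% DMSO. Assembly started on ice with cold GTP in water. Turbidity read at 351 nm while warming to 37 °C. Percent inhibition determined.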

In data set [7] the test system is Mus musculus. Description: Average survival time for mice infected with Trypanosoma brucei ST1B 795 when treated with 20 mg/kg administered intraperitoneally. It counts as functional. As to conditions: route intraperitoneal. In short, it runs like this:
(§2)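 Female NMRI mice (20-25 g) were infected ip with 10⁴ T. b. brucei STIB 795 bloodstream forms and randomly assigned to groups of four. Starting 4 days after infection, 20 mg/kg was given ip for 4 consecutive days. Vehicle was DMSO diluted with water, with final DMSO below 10%. Day of death was recorded for each mouse.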

Data set [8] is described as follows: Tested for toxicity against mice by intraperitoneal administration; No signs of toxicity. Conditions: mouse, in vivo, ip.
Data set [9] can be described thus: Inhibition of Leishmanial tubulin assembly. Details: species or system Leishmania donovani. In short, it runs like this: as §1
In data set [10] the test system is Mus musculus. Description: Tested against Trypanosoma brucei strain ST1B 795 in mice as cured to tested at 20 mg/kg/day administered intraperitoneally; 0/4. As to conditions: route intraperitoneal. It counts as functional.
In data set [11] the test system is Mus musculus. The data set can be described thus: Average survival time for mice infected with Trypanosoma brucei ST1B 795 when treated with 20 mg/kg administered i.p. Conditions: route intraperitoneal. It counts as functional. In short, it runs like this: as §2
Data set [12] concerns Tubulin (Leishmania donovani). The data set can be described thus: Inhibition percentage of Leishmanial tubulin assembly at a concentration of 10 uM.

For orientation: IC50 means the midpoint of a concentration-inhibition curve. A higher IC50 goes with a need for much substance. As usually defined, the inhibition is the drop in the measured response relative to a control, in per cent.

Sequence of Tubulin (Sus scrofa) (P02550 whole entry, looked up): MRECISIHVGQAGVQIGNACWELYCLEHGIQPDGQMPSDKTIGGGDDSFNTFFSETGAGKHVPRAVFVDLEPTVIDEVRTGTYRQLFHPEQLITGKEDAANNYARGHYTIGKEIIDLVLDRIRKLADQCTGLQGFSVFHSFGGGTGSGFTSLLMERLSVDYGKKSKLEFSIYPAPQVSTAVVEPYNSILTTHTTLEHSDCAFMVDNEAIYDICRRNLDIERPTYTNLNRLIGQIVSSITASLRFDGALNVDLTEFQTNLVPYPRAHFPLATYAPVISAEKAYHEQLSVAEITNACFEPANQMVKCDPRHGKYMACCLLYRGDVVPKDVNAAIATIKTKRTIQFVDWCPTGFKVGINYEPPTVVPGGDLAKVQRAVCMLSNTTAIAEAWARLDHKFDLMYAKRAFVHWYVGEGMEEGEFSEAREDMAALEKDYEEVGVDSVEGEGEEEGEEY
Sequence of Tubulin (Sus scrofa) (P02554 whole entry, looked up): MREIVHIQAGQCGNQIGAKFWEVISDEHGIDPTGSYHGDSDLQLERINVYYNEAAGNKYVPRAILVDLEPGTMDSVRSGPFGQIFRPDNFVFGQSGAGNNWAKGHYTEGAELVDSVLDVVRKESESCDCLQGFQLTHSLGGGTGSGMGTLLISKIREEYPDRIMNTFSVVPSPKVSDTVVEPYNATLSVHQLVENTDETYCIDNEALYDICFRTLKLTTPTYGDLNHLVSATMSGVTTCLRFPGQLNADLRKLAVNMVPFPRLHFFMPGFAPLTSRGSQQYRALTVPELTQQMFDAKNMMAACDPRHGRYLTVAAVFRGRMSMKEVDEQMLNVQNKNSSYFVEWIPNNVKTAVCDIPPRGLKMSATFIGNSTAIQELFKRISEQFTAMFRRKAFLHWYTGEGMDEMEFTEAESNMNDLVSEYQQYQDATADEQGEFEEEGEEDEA

For the molecule `CCCCCCN(CCCCCC)S(=O)(=O)c1cc([N+](=O)[O-])c(N(CCC)CCC)c([N+](=O)[O-])c1`, the values for the half-maximal inhibitory concentration (IC50) in data set [1] and in data set [2] were > 50 µM and > 100 µM, respectively.
As to `CCCN(CCC)c1c([N+](=O)[O-])cc(S(=O)(=O)N2CCCC2)cc1[N+](=O)[O-]`, the IC50 in data set [1] is 6.5 µM; in data set [2], 47 µM.
Taken in the same sequence, the figures for `CCCCN(CCCC)S(=O)(=O)c1cc([N+](=O)[O-])c(N(CCC)CCC)c([N+](=O)[O-])c1` were 38 µM and 48 µM.
Regarding `CCCN(CCC)c1c([N+](=O)[O-])cc(S(=O)(=O)Nc2cccc(Cl)c2)cc1[N+](=O)[O-]`, the IC50 turned out to be 2.1 µM in data set [1], 8.7 µM in data set [3], 18 µM in data set [5] and 5.5 µM in data set [2]. Moreover, the figures for the inhibition in data set [4] and in [6] were 57% and < 20%, respectively.
For `CCCN(CCC)c1c([N+](=O)[O-])cc(S(=O)(=O)NCC)cc1[N+](=O)[O-]`, the results for the IC50 in [1] and in data set [2] were 5.4 µM and > 100 µM, respectively.
Regarding `CCCN(CCC)c1c([N+](=O)[O-])cc(S(=O)(=O)Nc2cccc(OC)c2)cc1[N+](=O)[O-]`, the IC50 in [1] amounted to 1.3 µM; in data set [3] it was 25 µM; in data set [5], 36 µM; in data set [2], 8.1 µM. Besides, the figures for the inhibition in data set [4] and in data set [6] were 39% and < 20%, respectively.
Turning to `CCCN(CCC)c1c([N+](=O)[O-])cc(S(=O)(=O)N2CCOCC2)cc1[N+](=O)[O-]`, the IC50 in [1] and in data set [2] was > 100 µM each time.
Regarding `CCCN(CCC)c1c([N+](=O)[O-])cc(S(=O)(=O)N(c2ccccc2)c2ccccc2)cc1[N+](=O)[O-]`, the IC50 in data set [1] was 7 µM; in [3], > 100 µM; in [5] it was > 100 µM; in data set [2], > 100 µM.
With `CCCN(CCC)c1c([N+](=O)[O-])cc(S(=O)(=O)NC2CC2)cc1[N+](=O)[O-]`, the results for the IC50 in data set [1] and in data set [2] were 3.4 µM and 43 µM, respectively.
In turn, `Cc1ccc(C(=O)Nc2ccc(S(=O)(=O)O)c3cc(S(=O)(=O)O)cc(S(=O)(=O)O)c23)cc1NC(=O)c1cccc(NC(=O)Nc2cccc(C(=O)Nc3cc(C(=O)Nc4ccc(S(=O)(=O)O)c5cc(S(=O)(=O)O)cc(S(=O)(=O)O)c45)ccc3C)c2)c1` [SURAMIN] yielded an IC50 in [1] of 0.21 µM.
For the molecule `CCN(CC)c1c([N+](=O)[O-])cc(S(=O)(=O)Nc2ccccc2)cc1[N+](=O)[O-]`, the IC50 in data set [1] is 2.8 µM; in [3], 48 µM; in [5] it was 56 µM; in data set [2] it was 11 µM. The inhibition in data set [4] and in [6] was < 20% in each case.
As to `CCCCN(CCCC)c1c([N+](=O)[O-])cc(S(=O)(=O)Nc2ccccc2)cc1[N+](=O)[O-]`, the IC50 is 0.12 µM in data set [1]; 12 µM in [3]; 13 µM in data set [5]; 6.9 µM in data set [9]; 2.6 µM in data set [2]. The Survival in [7] was found to be 8 days. The inhibition in data set [4] is 104%; in [6], < 20%. In [8], this molecule yielded a Dose of 20 mg/kg. In [10], the Activity stood at 0.
For the molecule `CCCN(CCC)c1c([N+](=O)[O-])cc(S(=O)(=O)N(CCC)CCC)cc1[N+](=O)[O-]`, the IC50 in data set [1] worked out at 17 µM; in data set [2] it was 55 µM.
The corresponding values for `CCCCCNS(=O)(=O)c1cc([N+](=O)[O-])c(N(CCC)CCC)c([N+](=O)[O-])c1` are 17 µM and 43 µM.
For `CCCN(CCC)c1c([N+](=O)[O-])cc(S(=O)(=O)Nc2ccc(C)cc2)cc1[N+](=O)[O-]`, the 50% inhibitory concentration (IC50) in [1] came out at 13 µM; in data set [3], 11 µM; in data set [5], 21 µM; in data set [2], 32 µM. The inhibition in [4] and in data set [6] was < 20% each time.
Regarding `N=C(N)c1ccc(OCCCCCOc2ccc(C(=N)N)cc2)cc1` [PENTAMIDINE], in data set [1], 0.013 µM corresponded to half-maximal inhibition (IC50). This counts as double-digit nanomolar.
As to `CCCN(CCC)c1c([N+](=O)[O-])cc(S(=O)(=O)Nc2ccc(OC)cc2)cc1[N+](=O)[O-]`, the IC50 in data set [1] is 19 µM; in data set [3], 15 µM; in data set [5] it was 31 µM; in [2] it was 32 µM. The inhibition in data set [4] and in data set [6] was < 20% in each case. In addition, in data set [8], the Dose entry is “No signs of toxicity”. The same molecule showed an Activity in [10] of 0.
On to `CCCN(CCC)c1c([N+](=O)[O-])cc(S(=O)(=O)Nc2cccc(C)c2)cc1[N+](=O)[O-]`, for which the IC50 was 1.9 µM in [1], 16 µM in data set [3], 25 µM in data set [5] and 23 µM in data set [2]. The inhibition in [4] and in [6] was < 20% in each case.
`CCCCCCNS(=O)(=O)c1cc([N+](=O)[O-])c(N(CCC)CCC)c([N+](=O)[O-])c1`: the IC50 in data set [1] is 15 µM; in [2] it was 26 µM.
On to `CCCN(CCC)c1c([N+](=O)[O-])cc(S(=O)(=O)N(C)c2ccccc2)cc1[N+](=O)[O-]`, for which the IC50 in data set [1] was 1 µM; in [3], 11 µM; in data set [5], > 100 µM; in data set [2], 21 µM. The inhibition in [4] is < 20%.
Turning to `CCCN(CCC)c1c([N+](=O)[O-])cc(S(=O)(=O)NC(C)C)cc1[N+](=O)[O-]`, the results for the IC50 in data set [1] and in [2] were 4.1 µM and > 100 µM, respectively.
On to `CCCN(CCC)c1c([N+](=O)[O-])cc(S(=O)(=O)Nc2ccccc2)cc1[N+](=O)[O-]`, for which the IC50 in data set [1] was 0.41 µM; in [3], 28 µM; in data set [5], 31 µM; in [9], 6.7 µM; in data set [2], 5 µM. The figures for the inhibition in [4] and in [6] were 89% and 14%, respectively. Also, the Dose in data set [8] was found to be 20 mg/kg. Besides, in [10], the Activity is listed as 0. The Survival in data set [11] was 8 days.
As to `CCCNS(=O)(=O)c1cc([N+](=O)[O-])c(N(CCC)CCC)c([N+](=O)[O-])c1`, the IC50 came to 8.9 µM in data set [1] and 54 µM in data set [2]. Further, the inhibition in [4] was < 20%.
For the molecule `CCCN(CCC)c1c([N+](=O)[O-])cc(S(=O)(=O)N(C)C)cc1[N+](=O)[O-]`, the IC50 is 5.8 µM in data set [1] and > 100 µM in [2].
In the case of `CCCN(CCC)c1c([N+](=O)[O-])cc(S(=O)(=O)NC2CCCC2)cc1[N+](=O)[O-]`, the IC50 was determined as 11 µM in data set [1] and 50 µM in [2]. Also, the inhibition in [12] is < 20%. Further, the Dose entry in data set [8] is reported as “No signs of toxicity”. The same molecule came in with an Activity in data set [10] of 0.
Turning to `CCCN(CCC)c1c([N+](=O)[O-])cc(S(=O)(=O)NC)cc1[N+](=O)[O-]`, the figures for the IC50 in [1] and in data set [2] were 5.3 µM and > 100 µM, respectively. The inhibition in data set [4] and in data set [6] was < 20% in each case.
`COc1cc2cc(c1Cl)N(C)C(=O)C[C@H](OC(=O)C(C)C)[C@]1(C)O[C@@H]1[C@H](C)[C@@H]1C[C@@](O)(NC(=O)O1)[C@H](OC)/C=C/C=C(\C)C2` [ANSAMITOCIN P3]: the IC50 in data set [3] amounted to 0.00047 µM; in data set [5], 6e-05 µM.
For the molecule `CCCCNS(=O)(=O)c1cc([N+](=O)[O-])c(N(CCC)CCC)c([N+](=O)[O-])c1`, the IC50 was determined as 12 µM in data set [1] and 50 µM in data set [2]. In data set [6], the inhibition is < 20%.
In the case of `CCCN(CCC)c1c([N+](=O)[O-])cc(S(N)(=O)=O)cc1[N+](=O)[O-]` [ORYZALIN], the IC50 in data set [1] amounted to 12 µM; in [3], 44 µM; in data set [5] it was 56 µM; in [2], 65 µM.
For the molecule `CCCN(CCC)c1c([N+](=O)[O-])cc(S(=O)(=O)N(CC)CC)cc1[N+](=O)[O-]`, the IC50 was found to be 8.3 µM in [1] and 27 µM in [2].
Regarding `CCCN(CCC)c1c([N+](=O)[O-])cc(S(=O)(=O)Nc2ccc(Cl)cc2)cc1[N+](=O)[O-]`, the IC50 in data set [1] is 13 µM; in data set [3], 10 µM; in data set [5] it was 16 µM; in data set [2] it was 13 µM. Further, the inhibition in data set [4] and in data set [6] was < 20% each time.
Consider `CCCN(CCC)c1c([N+](=O)[O-])cc(S(=O)(=O)Nc2cc(Cl)cc(Cl)c2)cc1[N+](=O)[O-]`, for which the IC50 in data set [1] was determined as 8 µM; in data set [3] it was 5.1 µM; in data set [5], 11 µM; in data set [9], 5.8 µM; in [2], 3.7 µM. Moreover, the values for the inhibition in data set [4] and in [6] were 102% and < 20%, respectively.
`CCCN(CCC)c1c([N+](=O)[O-])cc(S(=O)(=O)Nc2ccccn2)cc1[N+](=O)[O-]`: the IC50 was 9.2 µM in [1], 45 µM in [3] and 60 µM in data set [2].
In the case of `CCCN(CCC)c1c([N+](=O)[O-])cc(S(=O)(=O)Nc2ccc(Cl)c(Cl)c2)cc1[N+](=O)[O-]`, the IC50 in data set [1] was determined as 7.9 µM; in data set [3] it was 7.2 µM; in data set [5], 15 µM; in [2], 5 µM. For the same molecule, the inhibition in data set [4] and in data set [6] was < 20% in each case.
